Tests used:
[1] = biological target: mTOR kinase; settings: read-out: inhibition constant (Ki) mTOR kinase; cited from earlier work
[2] = in vitro; weakly basic molecule; cited from earlier work
[3] = system: advanced solid tumors; experiment: Tumor response by RECIST v1.0 / modified RECIST; format: in vivo, human
[4] = system: phospho-AKT (pAKT) (S473) in platelet-rich plasma; experiment: pAKT; format: in vivo, human
How it was run: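 Patients took oral test compound QD on 21/28 or 28/28 schedules. Total AKT and pAKT (S473) were measured by Meso Scale Discovery immunoassay. Results are percent change in pAKT from baseline.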

[5] = system: tumor glucose uptake (FDG-PET); experiment: FDG-PET tumor uptake; format: in vivo, human
How it was run: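 Patients with advanced solid tumours received oral test compound once daily. FDG-PET/CT scans were taken at baseline and 1-4 h after dosing on days 22 and 55. Scans were centrally assessed by EORTC criteria, with SUVmax change as the measure. PIK3CA hotspot mutations in archival FFPE tumour DNA were typed by DxS allele-specific PCR, qRT-PCR or Sanger sequencing.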

[6] = system: xenograft cancer models with PI3K-mutant, PTEN-null, and KRAS-mutant cell lines; settings: multiple xenograft models; cited from earlier work
[7] = Plasma pharmacokinetics in patients; format: in vivo, human; settings: for half-life: human, plasma, po
How it was run: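 Oral test compound was given as a single dose on day 1 (7-day run-in for terminal half-life), then QD from day 8. PPI cohort: rabeprazole 20 mg days 4-7, co-dosed day 8, intensive sampling day 8. Quantified by LC-MS/MS.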

Question: For `Cc1c(CN2CCN(C(=O)[C@H](C)O)CC2)sc2c(N3CCOCC3)nc(-c3cnc(N)nc3)nc12` [apitolisib], which Ki [1] is on record?
Answer: The Ki was 17.3 nM.

Question: And the drug solubility [2]?
Answer: Its drug solubility is “pH-dependent drug solubility”.

Question: What about the “Median time on study” value ([3]; 40 mg 28/28) of the same molecule?
Answer: The value was 2.9 months.

Question: What about the “stable disease with tumor regression” value ([3]; 40 mg 28/28) of the same molecule?
Answer: Its value is 20 patients.

Question: What about the “time on study, range” value ([3]; 40 mg 28/28) of the same molecule?
Answer: The value was 1-21.2 months.

Question: What about the PRs ([3]; 40 mg 28/28, 49 RECIST evaluable patients) of the same molecule?
Answer: The PRs was “Five”.

Question: What about the “PD as best radiological response” value ([3]; 14 evaluable patients with PIK3CA mutations, 40 mg 28/28) of the same molecule?
Answer: The value was 3.

Question: And the “PRs as best radiological response” value ([3]; 14 evaluable patients with PIK3CA mutations, 40 mg 28/28, 1 confirmed)?
Answer: Its value is 3.

Question: And the “PR rate in MPM patients” value ([3]; MPM)?
Answer: Its value is 12%.

Question: And the “Median time on study” value ([3]; MPM, 30 mg 28/28)?
Answer: The value was 4 months.

Question: What about the “time on study, range” value ([3]; MPM, 30 mg 28/28) of the same molecule?
Answer: Its value is 0.5-38.9 months.

Question: What about the “patients on study for more than 6 months” value ([3]; MPM, 30 mg 28/28 (8 patients)) of the same molecule?
Answer: The value was 30%.

Question: What about the partial response rate ([3]; RP2D 40 mg QD) of the same molecule?
Answer: The partial response rate was 10.2%.

Question: What about the “dose from which anti-tumor activity was apparent” value ([3]; in vivo) of the same molecule?
Answer: Its value is 8 mg.

Question: What about the “response rate with enrichment for PIK3CA mutations” value ([3]; in vivo) of the same molecule?
Answer: Its value is 18.8%.

Question: What about the “single agent response rate” value ([3]; in vivo) of the same molecule?
Answer: Its value is 10-19%.

Question: And the time on apitolisib ([3]; one patient, metastatic clear cell ovarian cancer, 40 mg 28/28)?
Answer: Its time on apitolisib is 282 days.

Question: What about the “maximal tumor shrinkage, change from baseline” value ([3]; one patient, metastatic clear cell ovarian cancer, E545K PIK3CA, 40 mg 28/28) of the same molecule?
Answer: Its value is −48.3%.

Question: What about the “patients continuing on study for over 12 months” value ([3]; stage 1 (3 patients)) of the same molecule?
Answer: Its value is 5%.

Question: And the “partial responses (PR)” value ([3]; stage 1, among 56 patients)?
Answer: Its value is 4.

Question: What about the confirmed responses ([3]; stage 1, 32 mg QD 21/28 and 50 mg QD 21/28) of the same molecule?
Answer: Its confirmed responses is 2.

Question: And the “sustained pAKT inhibition” value ([4]; 40 mg 28/28)?
Answer: Its value is greater than 90%.

Question: What about the “doses with target modulation” value ([4]; in vivo) of the same molecule?
Answer: Its value is no less than 16 mg.

Question: And the “suppression of phosphorylated serine-473 AKT levels” value ([4]; platelet-rich plasma, within 4 hours, MTD 50 mg)?
Answer: The value was no less than 90%.

Question: And the “patients with PIK3CA mutations with more than 25% mean decrease in SUVmax” value ([5]; 40 mg QD)?
Answer: Its value is 9/12.

Question: What about the “patients with decrease in FDG-PET uptake of >25%” value ([5]; 40 mg QD (21/32)) of the same molecule?
Answer: The value was 66%.

Question: What about the “PIK3CA mutation patients with FDG-PET response” value ([5]; all dose cohorts (10 out of 14)) of the same molecule?
Answer: The value was 71%.

Question: And the Tumor growth inhibition [6]?
Answer: The Tumor growth inhibition was “Tumor growth inhibition has been demonstrated”.

Question: And the half-life ([7]; mean terminal elimination half-life, patients)?
Answer: The half-life was 11.3 h.

Question: And the half-life ([7]; terminal elimination half-life, range, patients)?
Answer: Its half-life is 3.26 to 45.4 h.

Question: And the “time of peak mean plasma concentration after dose” value ([7]; oral, patients)?
Answer: Its value is 1 to 2 h.

Question: What about the “impact of PPI on apitolisib PK” value ([7]; rabeprazole 20 mg daily for 5 days, 6 patients) of the same molecule?
Answer: The value was “no significant impact”.

Question: What about the accumulation ([7]; repeated QD doses) of the same molecule?
Answer: Its accumulation is “less than 1.2”.

Source: publication PMC4876928 (Clinical cancer research : an official journal of the …, 2016)
